# Screens from PubChem BioAssay.
# HNF4A DNA FP – change in binding of human HNF4 alpha to DNA. P41235. HNF4a-FITC DNA binding, fluorescence polarization, 1 h. AID 1224865. activity change, % at 10 µM. hit rate 0.3% among 360,000; in the data active = activity change above about 30%, passing the limit was not always enough
# Granule exo inh – lytic granule exocytosis inhibition. hit rate 0.66% among 360,000. TALL-104 LAMP-1 surface exposure, flow cytometry; cells stimulated with thapsigargin and PMA. inhibition, % at 10 µM;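 active = inhibition above about 55%, limit read from the data; inconclusive = no clear call, values can overlap the other calls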
# SENP1 FRET inh – SENP1 (human) catalytic domain inhibition; Q9P0U3; recombinant SENP1 catalytic domain, CyPet-SUMO1-YPet FRET cleavage; inhibition, % at 10 µM; hit rate 0.21% among 360,000; AID 624204;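 active = inhibition at least 30% at 10 µM, raw YFP signal under a set limit, fluorescence ratio 0.5 to 1.5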
# Target sequence (Q9P0U3 419-644 limits assumed): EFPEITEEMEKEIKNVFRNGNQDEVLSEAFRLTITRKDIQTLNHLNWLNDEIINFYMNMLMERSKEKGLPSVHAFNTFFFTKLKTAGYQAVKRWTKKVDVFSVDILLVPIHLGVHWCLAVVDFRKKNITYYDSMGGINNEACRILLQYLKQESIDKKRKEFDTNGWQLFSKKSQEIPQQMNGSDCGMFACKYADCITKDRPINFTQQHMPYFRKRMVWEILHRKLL
#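 Test system: hSENP1 catalytic domain, recombinant; Amount: 20 pM final SENP1 enzyme; Medium: Tris pH 8 buffer plus EDTA, NaCl, BME, BSA, NP40, catalase; Schedule: 50 min enzyme reaction, room temperature, light-protected; Technique: FRET fluorescence in CFP and YFP emission channels; Controls: no-enzyme wells low, DMSO-plus-enzyme wells high control.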
# Pemphigus Ab inh – inhibitors of pemphigus antibody binding to human desmoglein-3. AID 588358. DSG3-coupled beads, scFv-anti-DSG3-GFP binding, flow cytometry; active compounds read low. binding (percent of control), % at 10 µM. hit rate 0.48% among 310,000. P32926;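 active = binding more than 3 SD below its plate's average and above zero; inconclusive = below that plate limit but binding exactly zero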;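 also: hits lower antibody fragment binding to DSG3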
# Cardio protect – protects H9c2 cardiomyocytes from peroxide injury; H2O2 injury protection, ATPLite, 2 h; protection from H2O2 cell death, % at 20 µM; hit rate 0.63% among 360,000; AID 588492;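 active = compounds giving at least 50% protection of heart cells from peroxide-induced death in the single-dose screen, raw or plate-pattern-corrected value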
# Myeloid diff MLP – promotes myeloid progenitor differentiation | ER-HoxA9 myeloid progenitors, lysozyme-GFP differentiation, flow cytometry | calls only at 10 µM | hit rate 1% among 360,000 | AID 624256;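 active = normalized GFP-positive differentiation at or above the plate's own cutoff, the solvent-only control mean plus 3 SD; inconclusive = no clear call, values can overlap the other calls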;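 also: cells exposed to compound for four days before flow analysis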
# A number is an active result; - = inactive; ? = inconclusive; . = not tested or not shown; + = active, no number. Rows were chosen to be rich in hits. Some 3% of all compounds tested hit in one or more screens of this group.
SMILES,HNF4A DNA FP,Granule exo inh,SENP1 FRET inh,Pemphigus Ab inh,Cardio protect,Myeloid diff MLP
CCC(C(=O)NCC1CCCO1)N(Cc1ccccc1)C(=O)CNS(=O)(=O)c1ccccc1 (centres undefined),-,-,-,-,-,-
COc1nc(N/N=C/c2cc3c(cc2Br)OCO3)nc(N2CCOCC2)n1,-,-,-,-,54,-
COc1ccc(OCC(O)CN(CCO)CC(O)Cn2ccc3ccccc32)cc1 (centres undefined),-,-,-,-,-,-
CC(=O)c1sc(N/N=C\c2ccccc2O)nc1C,35,-,-,-,-,-
O=C(N[C@@H](Cc1ccccc1)C(=O)N1CCN(S(=O)(=O)c2ccccc2F)CC1)c1ccco1,-,-,-,-,-,-
NC(c1csc(NC(=O)c2cccc(OC(F)(F)F)c2)n1)c1ccccc1Cl (centres undefined),-,-,-,.,-,+
CCOC(=O)/C(C#N)=N/Nc1ccc(S(=O)(=O)N2CCc3ccccc32)cc1,-,-,-,-,-,-
CN1C(=O)C(N=Nc2ccccc2C(=O)O)N(C)C1=S (centres undefined),-,-,55.5,-,-,-
Cc1cc(C)cc(NC(=S)N2C3CCCC2CC(NC(=O)C2CC2)C3)c1 (centres undefined),-,-,-,-,-,-
Nc1cc2[nH]c(=O)c3ccccc3c2cc1Br,-,-,-,-,62,-
O=C(O)CN(c1ccccn1)S(=O)(=O)c1ccccc1,-,-,-,-,-,-
CCCCOc1ccc(OCCCC)c2c1NC1(N2)C(=O)N(C(C)=O)c2ccccc21,-,-,45,-,-,-
O=C(Nc1nnc(CCc2ccccc2)s1)c1cccc(F)c1,-,-,-,-,-,-
COc1cccc(NC(=O)CN(C)C(=O)CCNC(=O)c2ccccc2OC)c1,-,-,-,-,-,+
CCOC(=O)c1cc2c(C)nn(-c3ccccc3)c2s1,-,-,-,-30.2,-,-
Cc1ccc(C(=O)NC(=S)N2CCN(C(=O)OC(C)(C)C)CC2)cc1Br,-,-,-,-,-,-
COc1ccc(/C=C2\SC(c3ccc(C)cc3)=NC2=O)cc1OC,86,-,-,-,-,-
COc1cc(NC(=O)COC(=O)/C=C/c2ccc(OC)c(OC)c2)cc(OC)c1,-,-,-,-,-,-
O=C(Cc1ccccc1)NN=Cc1ccccc1,-,-,-,-,-,-
CN(c1ccc(C(=O)NC2CC3CCC2C3)cc1)S(C)(=O)=O (centres undefined),-,-,-,6.6,-,-
Cc1c(C)c(C)c(CO/N=C/c2cccs2)c(C)c1C,-,88,-,.,-,-
COc1ccc(/C=C2\N=C(C)OC2=O)cc1OC,-,-,-,-,-,+
CNC(=O)CC1C(=O)N(c2ccc(OC)cc2)C(=S)N1NC(=O)c1cccc(F)c1 (centres undefined),-,-,-,-,-,-
COc1cc(C(=O)NNC(=O)CCOc2ccccc2)cc(OC)c1OC,-,-,-,-,-,+
COc1ccccc1-c1cc(NC(C)=O)c2ncc(-c3cccc(C(C)=O)c3)n2c1,-,-,-,.,52,-
SMILES,HNF4A DNA FP,Granule exo inh,SENP1 FRET inh,Pemphigus Ab inh,Cardio protect,Myeloid diff MLP
COC(=O)C(C)Sc1nc(NCc2ccccc2)nc(N(C)C)n1 (centres undefined),-,-,-,84,-,-
COc1ccc2oc(C(=O)OCC(=O)c3ccc4c(c3)OCCO4)c(C)c2c1,-,-,-,-,-,+
CC1(C)CC2CC(C)(CN2C(=O)COC(=O)c2cccc([N+](=O)[O-])c2)C1 (centres undefined),-,-,-,-,-,-
CC(C)C(NC(=O)CN1C(=O)c2ccccc2C1=O)c1ccccc1 (centres undefined),-,-,-,-,-,-
COc1ccc(N2CCN(C(=O)c3cccc(NS(=O)(=O)c4cccc(F)c4)c3)CC2)cc1,-,-,-,-,-,-
CN(C)c1ccc(/C=C2\SC(=O)N(CCc3nnc(N)s3)C2=O)cc1,97,-,-,-,-,-
COc1ccc2oc(C(=O)N(C)Cc3ccc4c(c3)OCCO4)c(C)c2c1,-,-,-,-,-,-
Nc1ccc2c(c1)[nH]c(=O)c1ccccc12,-,-,-,.,68,-
CCCCCCOC(=O)C(C#N)c1nc2ccccc2nc1N1CCOCC1 (centres undefined),-,-,-,-,-,-
CS(=O)(=O)N1N=C(c2ccc(Br)cc2)CC1c1ccc2c(c1)OCO2 (centres undefined),-,-,-,-,-,+
CCOc1ccc(C2NC(=O)C(C#N)=C(S)N2c2cccc(C)c2)cc1OC (centres undefined),-,69,-,-,-,-
COc1ccc(C2C=C(C34CC5CC(CC(C5)C3)C4)NC(=S)N2)cc1 (centres undefined),-,-,-,-,-,-
COc1cc2c3nnc(-c4ccc(F)cc4)c-3cn(Cc3cccc(F)c3)c2cc1OC,115.4,-,-,-,-,-
O=C1/C(=C\c2cc(Cl)c(O)c(Cl)c2)SC(=S)N1Cc1ccccc1,-,-,-,-,-,+
Cc1nn(-c2ccccc2)c2nc(C(Cl)(Cl)Cl)[nH]c(=O)c12,-,-,-,-,-,-
COc1cc(C2C3=C(CC(c4ccco4)CC3=O)Nc3ccccc3N2C(C)=O)cc(OC)c1OC (centres undefined),-,-,-,-,-,-
O=C(COc1ccccc1)NCC(c1ccco1)N1CCN(c2ccccc2)CC1 (centres undefined),-,-,-,-,-,-
CC(C1CC2CCC1C2)n1c(-c2cccs2)n[nH]c1=S (centres undefined),-,-,-,-,-,-
CCOC(=O)c1cccc(NC(=O)CSc2nc3ccccc3c(=O)n2CCOC)c1,-,-,-,-,69,-
O=C(Cn1cnc2c(cnn2-c2ccc(F)cc2)c1=O)N1CCN(c2ccccc2)CC1,-,-,-,-,-,-
CCNc1nc(Cl)nc(NCc2ccccc2)n1,-,-,-,.,-,-
CCOc1ccc(Nc2nc3c(C)cccc3cc2C#N)cc1,-,-,-,-,-,+
CC(C)(C)NCC(O)COc1ccccc1C1CCCC1 (centres undefined),-,-,-,-,-,+
CCCn1c(SC(C(=O)Nc2cccc(OC)c2)c2ccccc2)nc2ccccc2c1=O (centres undefined),-,-,-,-,50,-
O=C(CCC1CCCN(Cc2cccc(Cl)c2)C1)NCc1ccccc1F (centres undefined),-,-,-,-,-,-
CSc1ccc(CN(C)C(=O)c2cc(=O)c3ccccc3o2)cc1,-,-,-,.,-,+
